# TRPC4 agonist – TRPC4 (mouse) channel activation. 310,000 compounds, 0.49% hits. B-score at 10 µM. Q9QUQ5. HEK293 TRPC4beta/mu-opioid, Fluo4 calcium fluorescence; stronger effect = higher value. AID 2237;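 active means B-score above 5 SD of library B-scores, and initial fluorescence ratio not above library mean plus 5 SD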;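 further: positive B-score marks a calcium rise read as TRPC4 activation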
#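 System – HEK293 cells stably co-expressing mouse TRPC4beta and mu-opioid receptor · Signal – Fluo4 calcium-sensitive dye fluorescence, kinetic, 1 Hz baseline · Benchmarks – buffer (low) and maximal DAMGO (high) · Read-out – B score of integrated fluorescence ratio per well · Incubation – dye loading 45 min room temperature, 110 s kinetic read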
# TRPC4 block – TRPC4 (mouse) channel inhibition | Q9QUQ5 | HEK293 TRPC4beta/mu-opioid, DAMGO-evoked Fluo4 calcium flux; stronger effect = lower value | B-score at 10 µM | 300,000 compounds, 0.39% hits | AID 2247;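 active means B-score over 3 SD under the library average, no early fluorescence shift, positive overall ratio signal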
#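 Assay system: HEK293 cells with stable TRPC4beta plus mu-opioid receptor expression; Probe or stimulus: DAMGO in two steps, submaximal then maximal; Dosing: single-point compound dosing; Measured by: Fluo4 calcium-dye fluorescence, kinetic read; Read-out basis: B score from integrated Fluo4 fluorescence ratio.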
# Kir21 inh – inhibitors of mouse Kir2.1 inward-rectifier potassium channel. HEK293-Kir2.1, FluxOR thallium flux fluorescence; stronger effect = lower value. B-score at 10 µM. 310,000 compounds, 0.85% hits;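 active means fluorescence ratio B-score at or below minus 3 SD of library scores, with starting-brightness B-score within 2 SD, cut at about -4.2 in these data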;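 further: channel flux triggered by added potassium and thallium sulfate stimulus; B-score of peak minus minimum fluorescence over baseline after thallium stimulus; more negative B-score means stronger Kir2.1 block with less thallium influx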
# Target sequence (P35561 whole entry, looked up): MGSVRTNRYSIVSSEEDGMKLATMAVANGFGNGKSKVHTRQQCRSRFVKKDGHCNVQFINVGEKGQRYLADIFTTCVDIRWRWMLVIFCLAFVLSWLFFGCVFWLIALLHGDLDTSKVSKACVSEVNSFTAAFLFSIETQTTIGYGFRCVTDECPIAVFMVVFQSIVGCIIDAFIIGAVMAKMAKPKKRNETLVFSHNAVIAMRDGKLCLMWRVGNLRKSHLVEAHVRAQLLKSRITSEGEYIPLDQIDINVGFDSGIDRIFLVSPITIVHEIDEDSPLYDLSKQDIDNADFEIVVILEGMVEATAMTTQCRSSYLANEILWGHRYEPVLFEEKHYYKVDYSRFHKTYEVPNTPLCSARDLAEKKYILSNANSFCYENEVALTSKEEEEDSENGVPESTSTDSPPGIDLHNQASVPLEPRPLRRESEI
# TRPC6 activator – mouse TRPC6 channel activation | Q61143 | HEK293-TRPC6 membrane potential dye fluorescence; stronger effect = higher value | B-score at 10 µM | 310,000 compounds, 0.13% hits | AID 2550;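 active means B-score of the integrated fluorescence ratio above library mean plus 3 SD, and starting fluorescence ratio within library mean plus 5 SD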;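 further: higher score means more depolarization so channel activation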
# TRPC4 potent – allosterically enhances the mouse TRPC4 cation channel; HEK293 TRPC4beta/mu-opioid, DAMGO EC20, Fluo-4 Ca2+ flux; stronger effect = higher value; AID 2227; B-score at 10 µM; Q9QUQ5; 310,000 compounds, 0.42% hits;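 active means B-score of calcium response area above 5 SD of library B-scores, with initial fluorescence ratio within 5 SD of library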;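 further: B-score of integrated fluorescence ratio over time as area under calcium response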
# TRPC6 inhibitor – blocks the mouse TRPC6 cation channel | B-score at 10 µM | Q61143 | 310,000 compounds, 1.1% hits | AID 2553 | HEK293-TRPC6, membrane potential dye, ACh-evoked depolarization; stronger effect = lower value;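 active means B-score under library mean minus 3 SD, initial fluorescence not abnormally high, positive integrated signal ratio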;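 further: B-score derived from integrated fluorescence ratio over the kinetic read; more negative B-score means stronger inhibition of depolarization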
# hERG ctr – counter-screen for Kir2.1 inhibitors: effect on human hERG; 320 compounds, 20% hits; shares compounds with Kir21 inh; inhibition, % at 10 µM; AID 2236; hERG-expressing cells, thallium flux;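 further: host cells are CHO cells stably expressing hERG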
# KCNK9 spec – selectivity of Kir2.1 inhibitors: effect on human KCNK9; shares compounds with Kir21 inh; KCNK9-expressing cells, ion flux inhibition; 320 compounds, 5% hits; AID 2329; inhibition, % at 10 µM
# Kir21 ephys inh – blocks mouse Kir2.1 current in automated electrophysiology; shares compounds with Kir21 inh; 320 compounds, 71% hits; inhibition, % at 25 µM; Kir2.1 cells, automated patch-clamp current inhibition; AID 463252
# The depositor's hits bear a star; i = inactive; . = no result given. Shown are actives, neighbours in structure and some others; about 2.9% of the full set was active somewhere. Unless noted, how the calls were made is not given here.
SMILES,TRPC4 agonist,TRPC4 block,Kir21 inh,TRPC6 activator,TRPC4 potent,TRPC6 inhibitor,hERG ctr,KCNK9 spec,Kir21 ephys inh
O=C(N/N=C/c1cccc(Oc2ccccc2)c1)c1cccc(O)c1,i,i,-8.1*,i,i,i,i,i,41%*
O=C(c1ccccc1)c1ccc(OCC(O)CNCc2ccc(F)cc2)cc1 (stereo unspecified),i,i,-9.2*,i,i,i,60%*,i,65%*
Cc1nn(-c2ccccc2)c(C)c1NC(=O)COC(=O)c1ccc(Cl)c(S(N)(=O)=O)c1,i,i,1.2,i,i,i,.,.,.
COc1ccc(CN2CCCC(C(=O)c3ccc4c(c3)OCO4)C2)c(F)c1 (stereo unspecified),i,i,-6.4*,i,i,i,46%*,i,23%*
CCCc1ccccc1OCCNS(=O)(=O)c1cc2c(cc1C)OCC(=O)N2,i,i,-6.5*,i,i,i,i,i,i
Cc1ccc(CN2CCC(NC(=O)c3ccccc3)CC2)cc1,i,i,-1.3,i,i,i,.,.,.
O=C(c1ccco1)N(CCC(c1ccccc1)c1ccco1)Cc1ccco1 (stereo unspecified),i,i,-6.1*,i,i,i,i,48%*,i
Cc1nn(CCCC(=O)NCCc2ccc(Cl)cc2)c(=O)c2nn(-c3ccccc3)c(C)c12,i,i,-0.37,i,i,i,.,.,.
Cc1ccsc1C1Nc2ccccc2-c2nc3ccccc3n21 (stereo unspecified),i,i,-0.26,i,i,i,.,.,.
O=C(COc1ccccc1CNCc1ccccc1)Nc1ccccc1,i,i,-10*,i,i,i,49%*,i,43%*
O=C(NNC(=O)c1sc2ccccc2c1Cl)Nc1ccc(Cl)cc1,i,i,0.38,i,i,i,.,.,.
COc1ccc(CNC(=O)CN2CCN(c3ccccc3O)CC2)cc1OC,i,i,-0.01,i,i,i,.,.,.
O=C(Nc1ccon1)Nc1ccccc1C(F)(F)F,i,i,0,i,i,i,.,.,.
Cc1ccccc1CN(C)C(C)C(=O)NCc1ccccc1 (stereo unspecified),i,i,-1.8,i,i,i,.,.,.
CN(C)CC1CCCCC1C1(O)c2ccccc2CSc2sccc21 (stereo unspecified),i,i,-5.7*,i,i,i,i,i,i
Nc1ccc(-c2ccc(N)cc2C(F)(F)F)c(C(F)(F)F)c1,i,i,-6.4*,i,i,i,i,48%*,i
O=C(COC(=O)CCSc1ccccc1)NCc1ccccc1,i,i,-0.72,i,i,i,.,.,.
NC(=O)C1=C[C@H](c2ccc(Br)cc2)C[C@H](OCc2ccc(CO)cc2)O1,i,i,-7.1*,i,i,i,i,i,23%*
Cc1ccc(NC(=O)c2ccc(Cn3cc(Cl)cn3)o2)c(C)c1,i,i,-10*,i,i,i,i,i,51%*
CC1(C)CC(=O)C(C=NCCN2CCN(C3CC(=O)N(c4ccc(F)cc4)C3=O)CC2)=C(O)C1 (stereo unspecified),i,i,-0.84,i,i,i,.,.,.
CCCC(=NC(C)CC)C1=C(O)CC(c2ccccc2)CC1=O (stereo unspecified),i,i,-1.4,i,i,i,.,.,.
COc1cnc(-c2ccccn2)nc1Oc1ccccc1,i,i,0.98,i,i,i,.,.,.
CC[C@H]1CC2CN3CCc4c([nH]c5c([C@H]6C[C@H]7[C@H](CC)CN(C)[C@@H](Cc8c6[nH]c6ccccc86)[C@H]7C(=O)OC)c(OC)ccc45)C(C(=O)OC)(C2)C13,i,i,1.3,i,i,i,.,.,.
